Reference: ChEMBL document CHEMBL1137747, “Fullerene derivatized s-triazine analogues as antimicrobial agents” (2009)
Values after ≈ are worked out from the molar mass of the structure shown. Active and inactive are the calls of the source. The rule behind the calls is not given here.

Assays:
Klebsiella pneumoniae [1] = assay: Antibacterial activity against Klebsiella pneumoniae at 100 ug/ml by disk diffusion method; assay type: functional; conditions: for zone of inhibition at 100 µg/mL: read-out: IZ
In short: (§1)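 Agar disc diffusion on nutrient agar plates. Inoculum of […] (0.5 McFarland) spread evenly over the agar surface. Whatman filter paper discs, 6.25 mm diameter, dry-heat sterilized at 140 °C for 1 h, soaked in test solution and placed on the agar. Plates inverted and incubated 24 h at 37 °C. Solvent and growth controls and a ciprofloxacin reference run alongside. Inhibition zones measured.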

Pseudomonas aeruginosa = assay: Antibacterial activity against Pseudomonas aeruginosa at 100 ug/ml by disk diffusion method; assay type: functional; conditions: for zone of inhibition at 100 µg/mL: read-out: IZ; in short: as §1
Bacillus subtilis [2] = assay: Antibacterial activity against Bacillus subtilis at 100 ug/ml by disk diffusion method; assay type: functional; conditions: read-out: IZ; in short: as §1
Bacillus pumilus [3] = assay: Antibacterial activity against Bacillus pumilus at 100 ug/ml by disk diffusion method; assay type: functional; conditions: read-out: IZ; in short: as §1
Escherichia coli = assay: Antibacterial activity against Escherichia coli at 100 ug/ml by disk diffusion method; assay type: functional; conditions: for zone of inhibition at 100 µg/mL: read-out: IZ; in short: as §1
Staphylococcus aureus = assay: Antibacterial activity against Staphylococcus aureus at 100 ug/ml by disk diffusion method; assay type: functional; conditions: read-out: IZ; in short: as §1
Klebsiella pneumoniae [4] = assay: Antibacterial activity against Klebsiella pneumoniae by broth dilution technique
Bacillus pumilus [5] = assay: Antibacterial activity against Bacillus pumilus by broth dilution technique
Bacillus subtilis [6] = assay: Antibacterial activity against Bacillus subtilis by broth dilution technique

| Compound | inhibition zone (IZ) (Klebsiella pneumoniae [1]) | inhibition zone (IZ) (Pseudomonas aeruginosa) | zone of inhibition at 100 µg/mL (Bacillus subtilis [2]) [mm] | zone of inhibition at 100 µg/mL (Bacillus pumilus [3]) [mm] | inhibition zone (IZ) (Escherichia coli) | zone of inhibition at 100 µg/mL (Staphylococcus aureus) [mm] | zone of inhibition at 100 µg/mL (Klebsiella pneumoniae [1]) [mm] | zone of inhibition at 100 µg/mL (Pseudomonas aeruginosa) [mm] | zone of inhibition at 100 µg/mL (Escherichia coli) [mm] | MIC (Klebsiella pneumoniae [4]) [µg/mL] | MIC (Bacillus pumilus [5]) [µg/mL] | MIC (Bacillus subtilis [6]) [µg/mL] |
| --- | --- | --- | --- | --- | --- | --- | --- | --- | --- | --- | --- | --- |
| CN(C)c1nc(N/N=C/c2ccc(C=O)cc2)nc(N(C)C)n1 | inactive | inactive | 10 | 10 | inactive | 9 |  |  |  |  |  |  |
| CNc1nc(N)nc(N/N=C/c2ccc(C=O)cc2)n1 |  |  | 18 | 13 |  | 9 | 15 | 13 | 15 |  |  |  |
| CNc1nc(N/N=C/c2ccc(C=O)cc2)nc(N(C)C)n1 |  |  | 10 | 11 |  | 10 | 12 | 10 | 12 |  |  |  |
| O=C(O)c1cn(C2CC2)c2cc(N3CCNCC3)c(F)cc2c1=O [CIPROFLOXACIN] |  |  | 38 | 36 |  | 22 | 19 | 32 | 27 | 12.5 (≈ 37.7 µM) | 0.25 (≈ 0.754 µM) | 0.06 (≈ 0.181 µM) |
| CNc1nc(NC)nc(N/N=C/c2ccc(C=O)cc2)n1 |  |  | 12 | 10 |  | 11 | 14 | 11 | 14 |  |  |  |
| Nc1nc(N)nc(N/N=C/c2ccc(C=O)cc2)n1 | inactive |  | 16 | 15 |  | 9 |  | 11 | 15 |  |  |  |
